From ChEMBL document CHEMBL3232994, “Searching for new derivatives of neocryptolepine: synthesis, antiproliferative, antimicrobial and antifungal activities” (Eur J Med Chem, 2014) come the findings set out here.

The test system of experiment [1] is Staphylococcus aureus. As to the kind of experiment: Antibacterial activity against Staphylococcus aureus NCTC 4163 assessed as growth inhibition after 18 hrs by two-fold serial dilution method. Conditions: NCTC 4163, 18 h. It is filed as functional. The essentials: (§1)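 Twofold serial agar dilution on Mueller–Hinton II agar per CLSI. Final inoculum 10⁴ CFU/mL, except Enterococcus hirae ATCC 10541 at 10⁵ CFU/mL. MIC read after 18 h at 35 °C.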

The next experiment deals with Enterococcus hirae. As to the kind of experiment: Antibacterial activity against Enterococcus hirae ATCC 10541 assessed as growth inhibition after 18 hrs by two-fold serial dilution method. It is filed as functional. Conditions: ATCC 10541, 18 h. The essentials: as §1
For experiment [2], the system named is Candida albicans. Description: Antifungal activity against Candida albicans SN250 assessed as growth inhibition after 18 hrs by two-fold serial dilution method. It is filed as functional. Conditions: SN250, 18 h.
In experiment [3] the test system is Candida albicans. Description: Antifungal activity against Candida albicans SN250 assessed as […] at 2.4 to 625 ug/mL after 24 hrs by XTT reduction assay. It is filed as functional, organism-based. A general note: Formazan colour is commonly taken as a measure of viable cells.
Experiment [4] concerns Staphylococcus aureus. As to the kind of experiment: Antibacterial activity against Staphylococcus aureus ATCC 25923 assessed as growth inhibition after 18 hrs by two-fold serial dilution method. It is filed as functional. The following applies: ATCC 25923, 18 h. The essentials:
as §1

In experiment [5] the test system is Micrococcus luteus. Description: Antibacterial activity against Micrococcus luteus ATCC 9341 assessed as growth inhibition after 18 hrs by two-fold serial dilution method. The following applies: ATCC 9341, 18 h.
Experiment [6] has as its system Staphylococcus epidermidis. As to the kind of experiment: Antibacterial activity against Staphylococcus epidermidis ATCC 12228 assessed as growth inhibition after 18 hrs by two-fold serial dilution method. It is filed as functional. Conditions: ATCC 12228, 18 h. The essentials: as §1
Experiment [7] concerns Candida albicans. As to the kind of experiment: Antifungal activity against Candida albicans ATCC 90028 assessed as growth inhibition after 18 hrs by two-fold serial dilution method. Conditions: ATCC 90028, 18 h. The experiment is classed as functional. The method, boiled down: (§2)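 MIC by twofold serial dilution on RPMI agar per CLSI. Final inoculum 10⁴ CFU/mL. Plates read after 18 h at 35 °C.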

In a further experiment the test system is Candida parapsilosis. As to the kind of experiment: Antifungal activity against Candida parapsilosis ATCC 22019 assessed as growth inhibition after 18 hrs by two-fold serial dilution method. It is filed as functional. The following applies: Lodderomyces parapsilosis, ATCC 22019, 18 h.
The next experiment concerns Bacillus spizizenii. Description: Antibacterial activity against Bacillus subtilis ATCC 6633 assessed as growth inhibition after 18 hrs by two-fold serial dilution method. The experiment is classed as functional. The following applies: ATCC 6633, 18 h. The essentials: as §1
In experiment [8] the test system is Micrococcus luteus. As to the kind of experiment: Antibacterial activity against Micrococcus luteus ATCC 10240 assessed as growth inhibition after 18 hrs by two-fold serial dilution method. The experiment is classed as functional. Conditions: ATCC 10240, 18 h. The essentials: as §1
Experiment [9] relates to Staphylococcus aureus. Description: Antibacterial activity against Staphylococcus aureus ATCC 6538 assessed as growth inhibition after 18 hrs by two-fold serial dilution method. The experiment is classed as functional. Conditions: ATCC 6538, 18 h. The method, boiled down:
as §1

Experiment [10] concerns Candida albicans. As to the kind of experiment: Antifungal activity against Candida albicans ATCC 10231 assessed as growth inhibition after 18 hrs by two-fold serial dilution method. The experiment is classed as functional. The following applies: ATCC 10231, 18 h. The method, boiled down: as §2
In experiment [11] the test system is Staphylococcus aureus. As to the kind of experiment: Antibacterial activity against Staphylococcus aureus ATCC 29213 assessed as growth inhibition after 18 hrs by two-fold serial dilution method. The experiment is classed as functional. The following applies: ATCC 29213, 18 h. The essentials: as §1
Another experiment has as its system Bacillus cereus. As to the kind of experiment: Antibacterial activity against Bacillus cereus ATCC 11778 assessed as growth inhibition after 18 hrs by two-fold serial dilution method. The experiment is classed as functional. The following applies: ATCC 11778, 18 h. The essentials: as §1
For a further experiment, the system named is BALB/3T3. Description: Cytotoxicity against mouse BALB/3T3 cells assessed as growth inhibition after 72 hrs by SRB assay. It is filed as cell-based. The following applies: BALB/3T3, 72 h. The method, boiled down: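 Mouse fibroblasts were kept in Dulbecco medium with 10% FBS, L-glutamine and pyruvate, and seeded at 10⁴/well 24 h before dosing. Agents were given at four tenfold final levels for 72 h. Cells were TCA-fixed (50%, 4 °C, 1 h) and stained with 0.4% SRB in 1% acetic acid. Triplicate wells, 3–5 repeats. IC50 versus untreated cells.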
(In SRB staining, fixed cells bind dye roughly in proportion to their protein.)

A further experiment concerns A549. As to the kind of experiment: Cytotoxicity against human A549 cells assessed as growth inhibition after 72 hrs by SRB assay. The experiment is classed as functional, cell-based. Conditions: A549, 72 h. The essentials:
(§3)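 Cells were seeded at 10⁴/well in RPMI 1640/Opti-MEM (1:1) with 5% FBS, plus 0.01 mg/mL insulin for MCF-7, 24 h before dosing. Agents in water/medium were given at four tenfold final levels for 72 h. Cells were fixed with cold 50% TCA (1 h, 4 °C), stained with 0.4% SRB, cell-free blank. Triplicate wells, 3–5 repeats. IC50 relative to untreated control.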

In the next experiment the test system is KB. As to the kind of experiment: Cytotoxicity against human KB cells assessed as growth inhibition after 72 hrs by SRB assay. It is filed as functional, cell-based. The method, boiled down: as §3
Another experiment has as its system MCF7. Description: Cytotoxicity against human MCF7 cells assessed as growth inhibition after 72 hrs by SRB assay. It is filed as functional, cell-based. Conditions: MCF7, 72 h. The method, boiled down:
as §3

The subject of the next experiment is LoVo. As to the kind of experiment: Cytotoxicity against human LoVo cells assessed as growth inhibition after 72 hrs by SRB assay. It is filed as functional, cell-based. The method, boiled down:
as §3

Experiment [12] concerns Candida albicans. As to the kind of experiment: Antifungal activity against Candida albicans SN250 assessed as inhibition of biofilm formation < MIC after 24 hrs by XTT reduction assay. The experiment is classed as functional, organism-based.

SMILES strings stand for the structures. pIC50: −log10 of the molar value. Values after ≈ are worked out from the molar mass of the structure shown. Active and inactive are the calls of the source. The rule behind the calls is not given here. Bounds are passed on as bounds.

A word on the MIC: it is the lowest concentration that inhibits growth of the organism. For the molecule `Cc1c2c3cc(NC(=O)CNC(=O)[C@@H]4CCCN4)ccc3nc-2n(C)c2ccccc12.Cl.Cl`, the MIC is over 200 µg/mL with Staphylococcus aureus [1]; over 200 µg/mL with Enterococcus hirae; 200 µg/mL with Candida albicans [2]; over 200 µg/mL in the experiment on Staphylococcus aureus [4]; 50 µg/mL in the experiment with Micrococcus luteus [5]; 100 µg/mL in experiment [6]. Further, the MIC is 200 µg/mL with Candida albicans [7]; 200 µg/mL in the experiment with Candida parapsilosis; 100 µg/mL in the experiment with Bacillus spizizenii; 50 µg/mL with Micrococcus luteus [8]; over 200 µg/mL with Staphylococcus aureus [9]; 200 µg/mL with Candida albicans [10]. Moreover, the MIC with Staphylococcus aureus [11] is 100 µg/mL; in the experiment on Bacillus cereus, over 200 µg/mL. Besides, in the experiment with Candida albicans [3], the inhibition result is “inactive”.
Consider `Cc1c2c3cc(NC(=O)CNC(=O)CN)ccc3nc-2n(C)c2ccccc12.Cl.Cl`, for which the MIC in the experiment on Staphylococcus aureus [1] was over 200 µg/mL; in the experiment on Enterococcus hirae, over 200 µg/mL; in the experiment on Candida albicans [2] it was 200 µg/mL; in the experiment with Staphylococcus aureus [4] it was over 200 µg/mL; in the experiment with Micrococcus luteus [5], 200 µg/mL; in experiment [6], over 200 µg/mL. Further, the MIC was 200 µg/mL in the experiment on Candida albicans [7]; 200 µg/mL in the experiment with Candida parapsilosis; 100 µg/mL with Bacillus spizizenii; 200 µg/mL with Micrococcus luteus [8]; over 200 µg/mL in the experiment on Staphylococcus aureus [9]; 200 µg/mL in the experiment with Candida albicans [10]. Further, the MIC in the experiment on Staphylococcus aureus [11] and with Bacillus cereus was over 200 µg/mL each time. In addition, in the experiment on Candida albicans [3], the inhibition result was “inactive”.
A word on the pIC50: it is −log10 of the IC50, conventionally taken in molar units. In the case of `Cc1c2c3ccccc3nc-2n(C)c2ccc(NC(=O)CNC(=O)CN)cc12.Cl`, the negative logarithm of the IC50 (pIC50) in the experiment on BALB/3T3 was 5.68; in the experiment with A549, 5.84; in the experiment with KB it was 5.81; in the experiment with MCF7 it was 5.39; in the experiment on LoVo it was 5.93. The MIC in the experiment on Staphylococcus aureus [1] was over 200 µg/mL; in the experiment on Enterococcus hirae, over 200 µg/mL; in the experiment with Candida albicans [2], over 500 µg/mL; in the experiment on Staphylococcus aureus [4] it was over 200 µg/mL; with Micrococcus luteus [5], over 200 µg/mL; in [6] it was over 200 µg/mL. The MIC in the experiment with Candida albicans [7], with Candida parapsilosis, in the experiment with Bacillus spizizenii, in the experiment with Micrococcus luteus [8], in the experiment on Staphylococcus aureus [9] and in the experiment on Candida albicans [10] was over 200 µg/mL in each case. For the same molecule, the MIC in the experiment on Staphylococcus aureus [11] and in the experiment on Bacillus cereus was over 200 µg/mL throughout. For the same molecule, the inhibition result with Candida albicans [3] was “inactive”.
Regarding `Cc1c2c3ccccc3nc-2n(C)c2ccccc12`, the pIC50 in the experiment with BALB/3T3 was 5.24. Besides, the MIC was found to be 100 µg/mL (≈ 406 µM) in the experiment on Staphylococcus aureus [1]; 200 µg/mL (≈ 812 µM) in the experiment with Enterococcus hirae; 12.5 µg/mL (≈ 50.7 µM) in the experiment on Candida albicans [2]; 200 µg/mL (≈ 812 µM) with Staphylococcus aureus [4]; 50 µg/mL (≈ 203 µM) in the experiment on Micrococcus luteus [5]; 100 µg/mL (≈ 406 µM) in [6]. Moreover, the MIC was 12.5 µg/mL (≈ 50.7 µM) in the experiment with Candida albicans [7]; 12.5 µg/mL (≈ 50.7 µM) with Candida parapsilosis; 50 µg/mL (≈ 203 µM) in the experiment on Bacillus spizizenii; 50 µg/mL (≈ 203 µM) in the experiment with Micrococcus luteus [8]; 100 µg/mL (≈ 406 µM) in the experiment on Staphylococcus aureus [9]; 12.5 µg/mL (≈ 50.7 µM) in the experiment on Candida albicans [10]. Also, the MIC in the experiment with Staphylococcus aureus [11] and with Bacillus cereus was 100 µg/mL (≈ 406 µM) in each case. The inhibition entry with Candida albicans [12] was “Active”.
Regarding `Cc1c2c3ccccc3nc-2n(C)c2ccc(NC(=O)[C@@H](N)Cc3cnc[nH]3)cc12.Cl`, the MIC with Staphylococcus aureus [1] was over 200 µg/mL; in the experiment with Enterococcus hirae it was over 200 µg/mL; with Candida albicans [2], 250 µg/mL; in the experiment with Staphylococcus aureus [4], over 200 µg/mL; in the experiment on Micrococcus luteus [5] it was over 200 µg/mL; in experiment [6], over 200 µg/mL. Further, the MIC in the experiment on Candida albicans [7], with Candida parapsilosis, in the experiment on Bacillus spizizenii, in the experiment with Micrococcus luteus [8], in the experiment with Staphylococcus aureus [9] and in the experiment on Candida albicans [10] was over 200 µg/mL each time. Further, the MIC with Staphylococcus aureus [11] and in the experiment on Bacillus cereus was over 200 µg/mL each time. In the experiment with Candida albicans [3], the inhibition entry is “inactive”. Further, the pIC50 with KB was 5.41.
